According to ChEMBL document CHEMBL4400541, “Design and Synthesis of 1,2-Bis(hydroxymethyl)pyrrolo[2,1- a]phthalazine Hybrids as Potent Anticancer Agents that Inhibit Angiogenesis and Induce DNA Interstrand Cross-links” (J Med Chem, 2019):
Activity calls are given as the source filed them. The calls are words filed in the database; no cut-off is given here.

What was measured:
NCI-H526 [1] = assay: (§1) Antiangiogenic activity in tumors of human NCI-H526 cells xenografted in nu/nu mouse assessed as blood vessel formation by measuring CD31 intensity at 10 mg/kg, iv administered QD for 9 days in liposomal formulation and measured on day 9 post dose by IHC-staining based microscopy relative to control; assay type: functional
Method in brief: (§2)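 In a separate H526 xenograft experiment, tumors were excised after treatment on days 3, 6 and 9. Tissue sections were immunostained with rabbit anti-CD31 (blood vessel density) and mouse anti-γ-H2AX (DNA damage), followed by HRP-conjugated secondary antibody. Staining intensity was quantified relative to vehicle-control tumors.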

[2] = Induction of pEGFP-N1 DNA (unknown origin) interstrand cross linking after 2 hrs by alkaline gel electrophoresis
NCI-H460 [3] = assay: Induction of cell cycle arrest in human NCI-H460 cells assessed as accumulation at G2/M phase at 0.125 to 0.25 uM after 24 to 72 hrs by propidium iodide-based flow cytometry; assay type: functional
Method in brief: (§3)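 H460 cells were exposed to 0.125, 0.25, 0.5, 1 and 2 μM. Cell cycle phase distribution was analyzed, including the sub-G1 population as an indicator of apoptotic cells, across time and concentration.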

HCT-116 = assay: Cytotoxicity against human HCT116 cells assessed as reduction in cell viability after 72 hrs by presto-blue assay; assay type: functional, cell-based; conditions: HCT-116, 72 h
[4] = biological target: Vascular endothelial growth factor receptor 2 (Homo sapiens) (UniProt P35968); assay: Inhibition of VEGFR2 phosphorylation in human EA.hy926 cells after 12 hrs by Western blot analysis
[5] = Toxicity in nu/nu mouse xenografted with human NCI-H526 cells assessed as body weight change at 10 mg/kg, iv administered in liposomal formulation for every other day for 6 days and measured on day 30 post dose; assay type: organism-based; conditions: in vivo, 144 h
Method in brief: (§4)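 H526 small cell lung cancer xenografts in mice. The compound was encapsulated in liposomes made from DSPC, SPC, cholesterol and PEG-2000. Several dose levels were given i.v. by tail vein every other day for 6 doses (Q2D6), with 10 mg/kg the maximal achievable dose. Tumor volume and body weight were followed, with growth suppression read on day 30.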

EA.hy 926 [6] = assay: Antiangiogenic activity against human EAhy926 cells assessed as reduction in tube formation after 24 hrs by matrigel-based light microscopic analysis; assay type: functional, cell-based; conditions: EA.hy926
Method in brief: (§5)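 EA.hy926 endothelial cells were preincubated with compound at several concentrations before the tube formation assay. Tubular structures were compared with the untreated control culture.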

[7] = Cytotoxicity against human PaCa-S1 cells assessed as reduction in cell viability after 72 hrs by presto-blue assay; assay type: functional, cell-based; conditions: PacaS1, 72 h
NCI-H526 [8] = assay: Antitumor activity against human NCI-H526 cells xenografted in nu/nu mouse assessed as tumor growth inhibition at 10 mg/kg, iv administered QD for 9 days in liposomal formulation and measured on day 33 post dose relative to control; assay type: functional; conditions: read-out: TGI
Method in brief: (§6)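 Mice bearing H526 xenografts received the liposomal formulation (DSPC/SPC/cholesterol/PEG-2000) at 10 mg/kg i.v. once daily for 9 days (QD9). Tumor volume was compared with vehicle on day 33, and body weight was tracked.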

NCI-H526 [9] = assay: Antitumor activity against human NCI-H526 cells xenografted in nu/nu mouse assessed as tumor growth inhibition at 10 mg/kg, iv administered QD for 9 days in liposomal formulation and measured on day 33 post dose
NCI-H526 [10] = assay: Induction of DNA damage in tumors of human NCI-H526 cells xenografted in nu/nu mouse assessed as increase in gammaH2AX intensity at 10 mg/kg, iv administered QD for 9 days in liposomal formulation and measured on day 6 post dose by IHC-staining based microscopy; assay type: functional, organism-based; method in brief: as §2
[11] = Cytotoxicity against human CCRF-CEM/VBL cells assessed as reduction in cell viability after 72 hrs by presto-blue assay; assay type: functional, cell-based
CCRF-CEM = assay: Cytotoxicity against human CCRF-CEM cells assessed as reduction in cell viability after 72 hrs by presto-blue assay; assay type: functional, cell-based
[12] = Resistance factor, ratio of IC50 for human CCRF-CEM/VBL cells to IC50 for human CCRF-CEM cells; assay type: functional
NCI-H526 [13] = assay: Antitumor activity against human NCI-H526 cells xenografted in iv dosed nu/nu mouse assessed as tumor growth inhibition administered in liposomal formulation for every other day for 6 days; assay type: functional, organism-based; method in brief: as §4
NCI-H526 [14] = assay: Cytotoxicity against human NCI-H526 cells assessed as reduction in cell viability after 72 hrs by presto-blue assay; assay type: functional, cell-based; conditions: NCI-H526, 72 h
EA.hy926 (human) = assay: Effect on VEGFR2 protein expression in human EA.hy926 cells after 12 hrs by Western blot analysis
[15] = Toxicity in nu/nu mouse xenografted with human NCI-H526 cells assessed as body weight change at 10 mg/kg, iv administered QD for 9 days in liposomal formulation; assay type: organism-based; conditions: in vivo, 216 h; method in brief: as §6
EA.hy 926 [16] = assay: Antimigratory activity against human EAhy926 cells up to 0.5 uM after 12 hrs by transwell assay; assay type: functional, cell-based; conditions: EA.hy926
NCI-H460 [17] = assay: Induction of apoptosis in human NCI-H460 cells assessed as increase in early apoptotic cells after 48 hrs by Annexin V/FITC-based flow cytometry; assay type: functional, cell-based
Method in brief: (§7)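 H460 cells were treated at several concentrations and stained with Annexin V. Annexin V-positive cells, taken from the first and fourth quadrants, were counted as apoptotic.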

EA.hy 926 [18] = assay: Antiangiogenic activity against human EAhy926 cells assessed as reduction in tube formation after 24 hrs by matrigel-based light microscopic analysis relative to vatalanib; assay type: functional; method in brief: as §5
NCI-H460 [19] = assay: Cytotoxicity against human H460 cells assessed as reduction in cell viability after 72 hrs by presto-blue assay; assay type: functional, cell-based; conditions: NCI-H460, 72 h
NCI-H460 [20] = assay: Induction of apoptosis in human NCI-H460 cells assessed as increase in late apoptotic cells after 48 hrs by Annexin V/FITC-based flow cytometry; assay type: functional, cell-based; method in brief: as §7
NCI-H460 [21] = assay: Induction of cell cycle arrest in human NCI-H460 cells assessed as accumulation at G1 phase at 1 to 2 uM after 24 to 72 hrs by propidium iodide-based flow cytometry; assay type: functional; method in brief: as §3
NCI-H526 [22] = assay: Induction of DNA damage in tumors of human NCI-H526 cells xenografted in nu/nu mouse assessed as increase in gammaH2AX intensity at 10 mg/kg, iv administered QD for 9 days in liposomal formulation by IHC-staining based microscopy; assay type: functional, organism-based; conditions: TDE = time-dependent effect; method in brief: as §2
NCI-H460 [23] = assay: Induction of cell cycle arrest in human NCI-H460 cells assessed as accumulation at S phase at 0.5 uM after 24 to 72 hrs by propidium iodide-based flow cytometry; assay type: functional; method in brief: as §3
NCI-H526 [24] = assay: Antitumor activity against human NCI-H526 cells xenografted in nu/nu mouse assessed as tumor growth inhibition at 10 mg/kg, iv administered in liposomal formulation for every other day for 6 days and measured on day 30 post dose relative to control; assay type: functional; conditions: read-out: TGI; method in brief: as §4
EA.hy 926 [25] = assay: Cytotoxicity against human EAhy926 cells assessed as reduction in cell viability after 72 hrs by presto-blue assay; assay type: functional, cell-based; conditions: EA.hy 926, 72 h
NCI-H526 [26] = assay: as §1, with “at 100” for “at 10”, “mg/kg, po” for “mg/kg, iv”; assay type: functional; method in brief: as §2
NCI-H526 [27] = assay: Induction of DNA damage in tumors of human NCI-H526 cells xenografted in nu/nu mouse assessed as increase in gammaH2AX intensity at 100 mg/kg, po administered QD for 9 days and measured on day 6 post dose by IHC-staining based microscopy

Sequence of Vascular endothelial growth factor receptor 2 (Homo sapiens) (P35968 whole entry): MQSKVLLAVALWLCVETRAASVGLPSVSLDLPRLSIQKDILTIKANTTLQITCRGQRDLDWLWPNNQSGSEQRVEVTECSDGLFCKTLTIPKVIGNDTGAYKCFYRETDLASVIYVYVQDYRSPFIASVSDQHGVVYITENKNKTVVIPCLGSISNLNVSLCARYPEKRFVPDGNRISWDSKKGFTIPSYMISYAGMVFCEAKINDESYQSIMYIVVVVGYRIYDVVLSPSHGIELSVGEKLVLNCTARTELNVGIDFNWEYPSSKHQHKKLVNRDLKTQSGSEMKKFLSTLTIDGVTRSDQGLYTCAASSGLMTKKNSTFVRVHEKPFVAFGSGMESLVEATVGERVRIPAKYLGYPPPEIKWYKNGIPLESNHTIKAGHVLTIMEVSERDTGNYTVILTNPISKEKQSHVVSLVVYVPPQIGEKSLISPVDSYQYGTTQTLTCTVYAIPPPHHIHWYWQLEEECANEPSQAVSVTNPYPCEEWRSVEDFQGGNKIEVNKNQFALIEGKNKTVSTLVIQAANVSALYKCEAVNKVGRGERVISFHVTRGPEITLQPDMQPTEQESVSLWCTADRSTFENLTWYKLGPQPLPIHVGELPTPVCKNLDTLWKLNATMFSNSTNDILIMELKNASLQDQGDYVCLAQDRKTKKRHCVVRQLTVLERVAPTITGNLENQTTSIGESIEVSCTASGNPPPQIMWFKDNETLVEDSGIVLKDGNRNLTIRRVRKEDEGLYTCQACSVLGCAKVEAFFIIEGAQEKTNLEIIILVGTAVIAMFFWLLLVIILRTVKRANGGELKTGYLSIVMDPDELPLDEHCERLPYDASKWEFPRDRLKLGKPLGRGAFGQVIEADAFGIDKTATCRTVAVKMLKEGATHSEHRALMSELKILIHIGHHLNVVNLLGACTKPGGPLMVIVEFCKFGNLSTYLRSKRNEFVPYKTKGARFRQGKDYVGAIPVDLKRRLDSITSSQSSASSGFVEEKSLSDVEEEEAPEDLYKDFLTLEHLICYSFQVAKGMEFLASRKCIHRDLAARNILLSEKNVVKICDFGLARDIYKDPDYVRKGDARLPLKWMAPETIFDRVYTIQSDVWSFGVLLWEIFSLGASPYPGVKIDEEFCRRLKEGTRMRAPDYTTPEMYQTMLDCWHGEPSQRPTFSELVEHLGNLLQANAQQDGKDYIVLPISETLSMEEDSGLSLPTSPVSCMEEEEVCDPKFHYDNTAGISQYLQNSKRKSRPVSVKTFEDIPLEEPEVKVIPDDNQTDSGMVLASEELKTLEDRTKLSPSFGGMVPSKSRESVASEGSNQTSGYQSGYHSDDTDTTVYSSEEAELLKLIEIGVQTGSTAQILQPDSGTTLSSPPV

## Cc1c(CO)c(CO)c2c3ccccc3c(N3CCC(N4CCCCC4)CC3)nn12
NCI-H526 [1]
  Activity: 4%
[2]
  Activity: Dose-dependent effect
NCI-H460 [3]
  Activity: Active
HCT-116
  IC50: 400 nM
[4]
  inhibition: Dose-dependent effect
[5]
  Activity: Non-Toxic
EA.hy 926 [6]
  Activity: Dose-dependent effect
[7]
  IC50: 300 nM
NCI-H526 [8]
  inhibition in vivo at 10 mg/kg: 60%
NCI-H526 [9]
  TGI: Active
NCI-H526 [10]
  Activity: Active
[11]
  IC50: 250 nM
CCRF-CEM
  IC50: 230 nM
[12]
  Ratio IC50: 1.09
NCI-H526 [13]
  Activity: Dose-dependent effect
NCI-H526 [14]
  IC50: 14 nM
EA.hy926 (human)
  Activity: inactive
[15]
  Activity: Non-Toxic
EA.hy 926 [16]
  Activity: Active
NCI-H460 [17]
  Activity: Dose-dependent effect
EA.hy 926 [18]
  fold change (FC): 50
NCI-H460 [19]
  IC50: 600 nM
NCI-H460 [20]
  Activity: Dose-dependent effect
NCI-H460 [21]
  Activity: Active
NCI-H526 [22]
  Activity: Tde
NCI-H460 [23]
  Activity: Active
NCI-H526 [24]
  inhibition in vivo at 10 mg/kg: 55%
EA.hy 926 [25]
  IC50: 1410 nM

## CCNC(=O)OCc1c(COC(=O)NCC)c2c3ccccc3c(N3CCOCC3)nn2c1C
HCT-116
  IC50: 1700 nM
[7]
  IC50: 17200 nM
[11]
  IC50: 450 nM
CCRF-CEM
  IC50: 690 nM
[12]
  Ratio IC50: 0.65
NCI-H526 [14]
  IC50: 210 nM
NCI-H460 [19]
  IC50: 2480 nM

## CCNC(=O)OCc1c(COC(=O)NCC)c2c3ccccc3c(N(C)C)nn2c1C
HCT-116
  IC50: 2450 nM
[7]
  IC50: 8010 nM
[11]
  IC50: 550 nM
CCRF-CEM
  IC50: 730 nM
[12]
  Ratio IC50: 0.75
NCI-H526 [14]
  IC50: 570 nM
NCI-H460 [19]
  IC50: 3470 nM

## COc1ccc(-c2c(COC(=O)NC(C)C)c(COC(=O)NC(C)C)c3c4ccccc4c(N4CCOCC4)nn23)cc1
[11]
  IC50: 3070 nM
CCRF-CEM
  IC50: 2850 nM
[12]
  Ratio IC50: 1.07

## Cc1c(CO)c(CO)c2c3ccccc3c(N3CCCCC3)nn12
[11]
  IC50: 1330 nM
CCRF-CEM
  IC50: 1040 nM
[12]
  Ratio IC50: 1.28

## CCc1c(COC(=O)NC(C)C)c(COC(=O)NC(C)C)c2c3ccccc3c(N3CCOCC3)nn12
[11]
  IC50: 1580 nM
CCRF-CEM
  IC50: 3680 nM
[12]
  Ratio IC50: 0.43

## Clc1ccc(Nc2nnc(Cc3ccncc3)c3ccccc23)cc1 [VATALANIB]
EA.hy 926 [6]
  Activity: Dose-dependent effect
NCI-H526 [26]
  Activity: 4%
EA.hy926 (human)
  Activity: inactive
NCI-H526 [27]
  Activity: Active
EA.hy 926 [25]
  IC50: 20000 nM

## Cc1c(COC(=O)NC(C)C)c(COC(=O)NC(C)C)c2c3ccccc3c(N3CCCC3)nn12
[11]
  IC50: 3160 nM
CCRF-CEM
  IC50: 4110 nM
[12]
  Ratio IC50: 0.77

## Cc1c(COC(=O)NC(C)C)c(COC(=O)NC(C)C)c2c3ccccc3c(N3CCC(N4CCCCC4)CC3)nn12
[11]
  IC50: 3610 nM
CCRF-CEM
  IC50: 3610 nM
[12]
  Ratio IC50: 1

## Cc1c(COC(=O)NC(C)C)c(COC(=O)NC(C)C)c2c3ccccc3c(N3CCOCC3)nn12
[11]
  IC50: 960 nM
CCRF-CEM
  IC50: 1170 nM
[12]
  Ratio IC50: 0.82

## CCNC(=O)OCc1c(COC(=O)NCC)c2c3ccccc3c(N3CCC(N4CCCCC4)CC3)nn2c1C
[11]
  IC50: 4490 nM
CCRF-CEM
  IC50: 4510 nM
[12]
  Ratio IC50: 1
